TAAR1 antagonist: human TAAR1 antagonism; Q96RJ0; CHO RD-HGA16 TAAR1, Fluo-8 calcium fluorescence, antagonist; inhibition, % at 3 µM; 360,000 tested, 1.5% active; AID 624466;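 active = inhibition above a per-plate cutoff, the mean inhibition of test compounds on that plate plus 3 SD, cut at about 49% in these data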;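 also: 0% = DMSO plus EC80 beta-PEA response and 100% = DMSO alone without agonist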
Target sequence (Q96RJ0 whole entry, looked up): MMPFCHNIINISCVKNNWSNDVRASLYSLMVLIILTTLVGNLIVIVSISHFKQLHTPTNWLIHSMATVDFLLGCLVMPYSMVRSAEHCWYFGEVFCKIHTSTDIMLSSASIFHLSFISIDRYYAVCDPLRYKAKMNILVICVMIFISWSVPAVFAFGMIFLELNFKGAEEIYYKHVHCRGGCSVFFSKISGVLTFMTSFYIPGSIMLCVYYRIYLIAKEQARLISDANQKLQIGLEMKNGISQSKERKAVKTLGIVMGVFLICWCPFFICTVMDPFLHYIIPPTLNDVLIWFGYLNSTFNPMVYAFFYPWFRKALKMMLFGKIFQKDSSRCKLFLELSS
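test system = CHO RD-HGA16 cells bearing hTAAR1 | replication = singlicate | controls = DMSO-only wells and EC80 β-PEA-stimulated wells | reagent = EC80 β-phenethylamine stimulus | read-out basis = percent inhibition of PEA-evoked calcium signal, max/basal emission ratio | schedule = seeding 17-24 h prior, 75-min 37 °C, 30-min RT dye loading | signal = kinetic Fluo-8 calcium fluorescence measurement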
TAAR1 ag: agonists of human TAAR1 | activation, % at 3 µM | CHO RD-HGA16 TAAR1, Fluo-8 calcium fluorescence; vehicle wells 0%, saturating PEA agonist 100% | 360,000 tested, 0.99% active | Q96RJ0 | AID 624467;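 active = activation above the mean activation of all test compounds in the run plus 3 SD, cut at about 38% in these data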
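Benchmarks: low control DMSO, high control PEA (EC100); System: CHO RD-HGA16 cells carrying human TAAR1 plus Gα16; Detection: Fluo-8 fluorescence, 5 s baseline then 140 s kinetic read; Schedule: 17-24 h plating, Fluo-8 75 min 37 °C, 30 min RT; Read-out basis: % activation from peak over basal fluorescence ratio, DMSO-to-PEA scaled.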
OX1R antag-1: OX1R (human) antagonism | 330,000 tested, 1.8% active | inhibition, % at 6.6 µM | O43613 | OX1R-expressing cells, FRET antagonist read-out; in the data active = inhibition mostly above about 38%, no sharp cut-off; inactive = mostly below about 40%;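 also: 0% = agonist challenge alone and 100% = reference antagonist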
GalR3 antagonist: blocks the human galanin receptor 3; O60755; HEK293 GalR3-CNG cAMP membrane potential fluorescence; galR3 body fused to GalR1 C-terminus; inhibition, % at 3 µM; 360,000 tested, 0.44% active; AID 651719;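 active = inhibition above the screen-wide average plus 3 SD, cut at about 13% in these data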;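 also: forskolin and galanin both at EC90 stimulate the cells; cAMP rise reported by CNG channel membrane potential dye signal; 0% = forskolin plus galanin with DMSO and 100% = forskolin alone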
Target sequence (O60755 1-299 limits assumed): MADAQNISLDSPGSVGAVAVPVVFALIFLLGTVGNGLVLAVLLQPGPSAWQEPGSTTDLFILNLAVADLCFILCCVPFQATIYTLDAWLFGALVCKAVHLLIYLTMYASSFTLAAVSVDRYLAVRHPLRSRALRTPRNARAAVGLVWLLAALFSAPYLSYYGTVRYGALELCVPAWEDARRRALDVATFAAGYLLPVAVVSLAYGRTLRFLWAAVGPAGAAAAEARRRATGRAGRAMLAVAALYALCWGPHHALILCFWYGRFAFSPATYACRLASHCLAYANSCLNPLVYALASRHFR
CHO parental Ca: signal in parental CHO cells, OX1R antagonist counter-screen; 330,000 tested, 0.63% active; parental CHO-K1, ATP-induced calcium, Fluo-8 fluorescence; inhibition, % at 5.6 µM; AID 463079;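 active = inhibition above that plate's mean sample inhibition plus 3 SD, cut at about 26% in these data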;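 also: 0% = ATP-challenged DMSO wells and 100% = DMSO wells without ATP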
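material = parental CHO cells | also added = ATP as calcium-mobilizing challenge | dosing = single point at 5.6 µM | detection = intracellular calcium via Fluo-8 no-wash fluorescent dye | read-out = % inhibition | benchmarks = low control ATP plus DMSO, high control DMSO only | repeats = one well per compound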
OX1R antag-2: human HCRTR1 antagonism | O43613 | CHO/OX1R cells, Fluo-8 calcium fluorescence, orexin A | inhibition, % at 5 µM | 330,000 tested, 0.43% active | AID 434989;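 active = inhibition above its plate's threshold, mean inhibition of all tested compounds on the plate plus 3 SD, cut at about 37% in these data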;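 also: 0% = orexin A challenge wells and 100% = SB-334867-A antagonist wells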
OX1R Ca confirm: confirmation of human orexin 1 receptor antagonists | shares compounds with OX1R antag-2 | CHO/OX1R cells, orexin A calcium Fluo-8 fluorescence | inhibition, % at 5 µM | 1,100 tested, 38% active | AID 492963; in the data active = inhibition above about 29%;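 also: 0% = agonist challenge alone and 100% = reference antagonist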
CHO Ca triplic: signal in parental CHO cells, OX1R antagonist counter-screen | shares compounds with OX1R antag-2 | parental CHO-K1, ATP-induced calcium, Fluo-8 fluorescence | inhibition, % at 5.6 µM | 1,100 tested, 9.3% active | AID 492965;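 active = inhibition above a per-plate limit, the mean inhibition of that plate's test compounds plus 3 SD, cut at about 25% in these data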;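 also: 0% = ATP challenge with DMSO and 100% = DMSO without ATP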
OX1R HTRF conf: confirmation of human orexin 1 receptor antagonists, HTRF format. shares compounds with OX1R antag-1. OX1R-expressing cells, HTRF antagonist assay. inhibition, % at 6.6 µM. 1,800 tested, 49% active; in the data active = inhibition above about 55%;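 also: CHO cells expressing OX1R stimulated with orexin A at about EC80; 0% = agonist challenge alone and 100% = reference antagonist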
CHO-K1 HTRF: signal in parental CHO-K1 cells, OX1R antagonist counter-screen; inhibition, % at 6.6 µM; HTRF counterscreen; shares compounds with OX1R antag-1; 1,800 tested, 48% active; in the data active = inhibition above about 17%;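 also: 0% = agonist challenge with vehicle and 100% = vehicle alone without agonist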
An asterisk follows results filed as active. Hits are enriched below; roughly 4.3% of the tested compounds scored in any of these assays.

For O=C(CSc1cn(CCNC(=O)c2ccc3ccccc3c2)c2ccccc12)NCc1ccco1 the results were TAAR1 antagonist 34, TAAR1 ag 6, OX1R antag-1 29, CHO parental Ca 13, OX1R antag-2 22, OX1R Ca confirm 2 and CHO Ca triplic -11.
Screening COc1ccc(Cl)cc1C(=O)CSc1nnnn1C1CCCC1 returned TAAR1 antagonist -6, TAAR1 ag 18, OX1R antag-1 -2, GalR3 antagonist -6, CHO parental Ca -17 and OX1R antag-2 -13.
Screening COc1ccc(OCC(=O)Nc2cccc3cccnc23)cc1 returned TAAR1 antagonist 16, TAAR1 ag -1, OX1R antag-1 87*, GalR3 antagonist -2, CHO parental Ca -24, OX1R antag-2 28, OX1R Ca confirm 4, CHO Ca triplic -4, OX1R HTRF conf 33 and CHO-K1 HTRF 4.
COc1cccc(NC(=O)CN(C)C(=O)c2cn(-c3ccccc3)nc2-c2cccnc2)c1 was read as TAAR1 antagonist 44, TAAR1 ag 12, OX1R antag-1 6, GalR3 antagonist 6, CHO parental Ca -18 and OX1R antag-2 -4.
For CCn1c2ccccc2c2cc(NC(=O)c3cccc(OC)c3)ccc21 the results were OX1R antag-1 104*, CHO parental Ca -8, OX1R antag-2 97*, OX1R Ca confirm 97*, CHO Ca triplic -12, OX1R HTRF conf 103* and CHO-K1 HTRF 14.
For O=C1NC[C@H](c2ccccc2)OC(=O)[C@H](Cc2ccc(F)cc2)C/C=C\C[C@H]1CC(=O)N(CCO)Cc1ccccc1 the results were TAAR1 antagonist 82*, TAAR1 ag 38*, OX1R antag-1 54*, GalR3 antagonist -5, CHO parental Ca -23, OX1R antag-2 54*, OX1R Ca confirm 30*, CHO Ca triplic 3, OX1R HTRF conf 50 and CHO-K1 HTRF 5.
Screening Cc1cnc(NC(=O)c2ccc(-c3nc4ccccc4s3)o2)s1 returned TAAR1 antagonist -3, TAAR1 ag 9, OX1R antag-1 106*, GalR3 antagonist 5, CHO parental Ca -27, OX1R antag-2 82*, OX1R Ca confirm 83*, CHO Ca triplic -8, OX1R HTRF conf 101* and CHO-K1 HTRF 10.
Screening CCN(CC)c1ccc(/C=C(\C#N)c2ccccn2)cc1 returned OX1R antag-1 80*, CHO parental Ca -7, OX1R antag-2 34, OX1R Ca confirm 4, CHO Ca triplic -7, OX1R HTRF conf 90* and CHO-K1 HTRF 9.
CC[C@@]1(C(=O)OC)N[C@H](CN(C)C(=O)Nc2ccccc2)[C@@H]2C(=O)N(Cc3ccccc3)C(=O)[C@@H]21 was read as TAAR1 antagonist -19, TAAR1 ag 1, OX1R antag-1 0, GalR3 antagonist 5, CHO parental Ca -20 and OX1R antag-2 -28.
For COc1ccc2oc(=Nc3cc(F)ccc3F)c(C(N)=O)cc2c1 the results were TAAR1 antagonist -11, TAAR1 ag 9, OX1R antag-1 87*, GalR3 antagonist -6, CHO parental Ca 4, OX1R antag-2 27, OX1R Ca confirm 43*, CHO Ca triplic 1, OX1R HTRF conf 75* and CHO-K1 HTRF 11.
Screening Cn1c2ccccc2c2cc(/C=N/NC(=O)c3ccccc3F)ccc21 returned TAAR1 antagonist 15, TAAR1 ag 0, OX1R antag-1 102*, GalR3 antagonist -4, CHO parental Ca -17, OX1R antag-2 32, OX1R Ca confirm 23, CHO Ca triplic -9, OX1R HTRF conf 94* and CHO-K1 HTRF 8.
For COc1ccc(C)cc1N(CC(=O)NCCSCc1ccco1)S(=O)(=O)c1ccc(C)cc1 the results were TAAR1 antagonist 45, TAAR1 ag 4, OX1R antag-1 49, GalR3 antagonist -9, CHO parental Ca -1 and OX1R antag-2 -101.
For O=C(CNC(=O)c1ccccc1F)OCn1nnc2ccccc2c1=O the results were TAAR1 antagonist -6, TAAR1 ag 2, OX1R antag-1 12, GalR3 antagonist -7, CHO parental Ca -13 and OX1R antag-2 -18.
Screening Cc1nc2ccccn2c1-c1csc(Nc2cccc(C(=O)O)c2)n1 returned TAAR1 antagonist 8, TAAR1 ag 1, OX1R antag-1 7, GalR3 antagonist -9, CHO parental Ca -13 and OX1R antag-2 -4.
CCOC(=O)[C@@H]1[C@H]2COc3ccccc3[C@H]2N2C(=O)N(c3cccc(F)c3)C(=O)[C@]12C was read as TAAR1 antagonist 4, TAAR1 ag 6, OX1R antag-1 12, GalR3 antagonist -4, CHO parental Ca -24 and OX1R antag-2 -28.
For CCn1c(C)c(C)c2cc(C(=O)Nc3cccc(Cl)c3)ccc21 the results were TAAR1 antagonist 4, TAAR1 ag 12, OX1R antag-1 121*, GalR3 antagonist -1, CHO parental Ca 28, OX1R antag-2 40, OX1R Ca confirm -6, CHO Ca triplic -11, OX1R HTRF conf 85* and CHO-K1 HTRF 9.
CC(C)n1c(=O)c2ccccc2n1Cc1cn(C2CCCC2)nn1 was read as TAAR1 antagonist -12, TAAR1 ag 4 and GalR3 antagonist -7.
CSc1nnc2c(n1)OC1(Nc3ccccc3-2)C(=O)Nc2ccccc21 (stereo not drawn) was read as TAAR1 antagonist -16, TAAR1 ag 1, OX1R antag-1 27, GalR3 antagonist -4, CHO parental Ca -9 and OX1R antag-2 2.
`O=C(CSc1ccc(-c2ccccc2)nn1)c1cccs1` gave TAAR1 antagonist -15, TAAR1 ag -1, OX1R antag-1 102*, GalR3 antagonist -6, CHO parental Ca -7, OX1R antag-2 50*, OX1R Ca confirm 99*, CHO Ca triplic -4, OX1R HTRF conf 90* and CHO-K1 HTRF -4.
`CCCN(CC(=O)Nc1ccccc1OC)C(=O)CSc1ccc(Br)cc1C` gave TAAR1 antagonist 6, TAAR1 ag 3, OX1R antag-1 58*, GalR3 antagonist 0, CHO parental Ca -24, OX1R antag-2 54*, OX1R Ca confirm 22, CHO Ca triplic -11, OX1R HTRF conf 73* and CHO-K1 HTRF 4.
`O=C(NC(=Nc1nc2ccccc2o1)NC(=O)c1ccccc1)c1ccccc1` gave TAAR1 antagonist -7, TAAR1 ag 14, OX1R antag-1 12, GalR3 antagonist -3, CHO parental Ca -12 and OX1R antag-2 -15.

Bioassay records as filed in PubChem.
